Data from ChEMBL document CHEMBL1121966, “(2R*,3S*)-1-[125I]Iodo-2,3-bis(4-hydroxyphenyl)pentane ([125I]iodonorhexestrol) and (2R*,3S*)-1-[77Br]Bromo-2,3-bis(4-hydroxyphenyl)pentane ([77Br]bromonorhexestrol), two gamma-emitting estrogens that show receptor-mediated uptake by target tissues in vivo” (1982).

What was measured:
[1] = Muscle/blood distribution ratio was determined immature female rats at 1 hr with unlabeled estradiol; type: functional
Outline: (§1)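 Immature (25-day, ca. 50 g) Sprague-Dawley female rats received an iv injection (jugular or tail vein) of HPLC-purified tracer in ethanol plus 0.9% NaCl/rat serum 1:1. Doses were 2 μCi [125I]iodo tracer (≤15 pmol), or 2 μCi [77Br]bromo tracer (≤1.25 pmol) with 2 μCi 16α-[125I]iodoestradiol. Animals were killed at 1 h; blood and tissues were weighed and γ-counted. Blocking: coinjected unlabeled estradiol, 9 μg (iodo) or 18 μg (bromo). Mean ± SD.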

Rattus norvegicus [2] = organism: Rattus norvegicus; experiment: Percent injected dose per gram spleen at 1 hr; type: functional
Outline: (§2)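 Immature (25 day) female Sprague-Dawley rats (ca. 50 g) were dosed iv (jugular or tail vein) in ethanol plus 0.9% NaCl/rat serum (1:1). Doses were 2 μCi of [125I]iodonorhexestrol (≤15 pmol/dose), or 2 μCi each of [77Br]bromonorhexestrol (≤1.25 pmol/dose) and 16α-[125I]iodoestradiol (2 pmol/dose). Rats were killed at 1, 3 or 6 h; blood and tissues were weighed and γ-counted. Thyroid weight assumed 0.005 g/100 g body weight. Mean ± SD.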

Rattus norvegicus [3] = organism: Rattus norvegicus; experiment: Percent injected dose per gram thyroid at 1 hr with unlabeled estradiol; type: functional, Thyroid gland
Outline: (§3)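 Same iv biodistribution in immature female rats, killed at 1 h, with unlabeled estradiol coinjected to block receptor uptake: 9 μg with [125I]iodonorhexestrol (3 rats), 18 μg with the [77Br]bromonorhexestrol/16α-[125I]iodoestradiol pair (5 rats). Tissue and blood radioactivity were counted as % injected dose/g and tissue-to-blood ratio.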

[4] = Thyroid/blood distribution ratio was determined in immature female rats at 1 hr; type: functional; outline: as §2
Rattus norvegicus [5] = organism: Rattus norvegicus; experiment: Percent injected dose per gram kidney at 1 hr with unlabeled estradiol; type: functional; outline: as §1
Rattus norvegicus [6] = organism: Rattus norvegicus; experiment: Percent injected dose per gram thyroid at 1 hr; type: functional, Thyroid gland; outline: as §2
[7] = Ovary/blood distribution ratio was determined in immature female rats at 1 hr with unlabeled estradiol; type: functional; outline: as §1
Rattus norvegicus [8] = organism: Rattus norvegicus; experiment: Percent injected dose per gram spleen at 1 hr with unlabeled estradiol; type: functional; outline: as §3
Rattus norvegicus [9] = organism: Rattus norvegicus; experiment: Percent injected dose per gram lung at 1 hr; type: functional; outline: as §2
[10] = Spleen/blood distribution ratio was determined immature female rats at 1 hr; type: functional; outline: as §2
[11] = Uterus/blood distribution of compound was measured in immature female rats at 1 hr with unlabeled estradiol; type: functional; outline: as §3
[12] = Uterus/blood distribution ratio was measured in immature female rats at 1 hr; type: functional; outline: as §2
Rattus norvegicus [13] = organism: Rattus norvegicus; experiment: Percent injected dose per gram Muscle at 1 hr; type: functional; outline: as §1
[14] = Kidney/blood distribution ratio was determined in immature female rats at 1 hr with unlabeled estradiol; type: functional; outline: as §1
[15] = Liver/blood distribution ratio was determined in immature female rats at 1 hr with unlabeled estradiol; type: functional; outline: as §1
Rattus norvegicus [16] = organism: Rattus norvegicus; experiment: Percent injected dose per gram liver at 1 hr; type: functional; outline: as §2
[17] = Spleen/blood distribution ratio was determined in immature female rats at 1 hr with unlabeled estradiol; type: functional
Rattus norvegicus [18] = organism: Rattus norvegicus; experiment: Percent injected dose per gram Muscle at 1 hr with unlabeled estradiol; type: functional; outline: as §1
[19] = Tissue/blood distribution ratio was measured in immature female rats at 1 hr; type: functional; outline: as §2
Rattus norvegicus [20] = organism: Rattus norvegicus; experiment: Percent injected dose per gram kidney at 1 hr; type: functional; outline: as §1
Rattus norvegicus [21] = organism: Rattus norvegicus; experiment: Percent injected dose per gram lung at 1 hr with unlabeled estradiol; type: functional; outline: as §3
Rattus norvegicus [22] = organism: Rattus norvegicus; experiment: Percent injected dose per gram esophagus at 1 hr; type: functional; outline: as §1
Rattus norvegicus [23] = organism: Rattus norvegicus; experiment: Percent injected dose per gram Uterus at 1 hr with unlabeled estradiol.; type: functional; outline: as §1
[24] = Lung/blood distribution ratio was determined in immature female rats at 1 hr with unlabeled estradiol; type: functional; outline: as §1
[25] = Lung/blood distribution ratio was determined in immature female rats at 1 hr; type: functional; outline: as §1
[26] = Ovary/blood distribution ratio was determined in immature female rats at 1 hr; type: functional; outline: as §1
[27] = Solvolytic stability of compound was measured relative to p-hydroxyphenethyl bromide; type: functional, Rattus norvegicus
Rattus norvegicus [28] = organism: Rattus norvegicus; experiment: Percent injected dose per gram Uterus at 1 hr; type: functional; outline: as §1
Rattus norvegicus [29] = organism: Rattus norvegicus; experiment: Percent injected dose per gram Ovaries at 1 hr with unlabeled estradiol; type: functional; outline: as §1
[30] = Liver/blood distribution ratio was determined in immature female rats at 1 hr; type: functional; outline: as §1
Rattus norvegicus [31] = organism: Rattus norvegicus; experiment: Percent injected dose per gram blood at 1 hr with unlabeled estradiol; type: functional; outline: as §1
Rattus norvegicus [32] = organism: Rattus norvegicus; experiment: Percent injected dose per gram blood at 1 hr; type: functional; outline: as §1
[33] = Kidney/blood distribution ratio was determined in immature female rats at 1 hr; type: functional; outline: as §1
Rattus norvegicus [34] = organism: Rattus norvegicus; experiment: Percent injected dose per gram esophagus at 1 hr with unlabeled estradiol; type: functional; outline: as §1
Rattus norvegicus [35] = organism: Rattus norvegicus; experiment: Percent injected dose per gram Ovaries at 1 hr; type: functional; outline: as §1
[36] = Esophagus/blood distribution ratio was determined in immature female rats at 1 hr; type: functional; outline: as §1
[37] = Esophagus/blood distribution ratio was determined in immature female rats at 1 hr with unlabeled estradiol; type: functional; outline: as §1
[38] = Tissue/blood distribution ratio was measured in immature female rats at 1h, unlabeled estradiol (18 microg) coinjected; type: functional
Outline: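 Immature female rats given iv [77Br]bromonorhexestrol with 16α-[125I]iodoestradiol (2 μCi each) plus 18 μg unlabeled estradiol coinjected; killed at 1 h. Tissue and blood were weighed and counted, and tissue-to-blood radioactivity ratios were computed; 5 animals, mean ± SD.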

[39] = Thyroid/blood distribution ratio was determined in immature female rats at 1 hr with unlabeled estradiol; type: functional; outline: as §3
Rattus norvegicus [40] = organism: Rattus norvegicus; experiment: Percent injected dose per gram liver at 1 hr with unlabeled estradiol; type: functional; outline: as §3

What does the source list for `CC[C@H](c1ccc(O)cc1)[C@@H](CI)c1ccc(O)cc1`?
Ratio [1]: 1.9; Injected dose (Rattus norvegicus [2]): 1.2%; Injected dose (Rattus norvegicus [3]): 474.5%; Ratio [4]: 494.8; Injected dose (Rattus norvegicus [5]): 1.9%; Injected dose (Rattus norvegicus [6]): 619%; Ratio [7]: 3.2; Injected dose (Rattus norvegicus [8]): 1.3%; Injected dose (Rattus norvegicus [9]): 1.4%; Ratio [10]: 0.9; Ratio [11]: 3.3; Ratio [12]: 11.3; Injected dose (Rattus norvegicus [13]): 1.6%; Ratio [14]: 1.2; Ratio [15]: 1.6; Injected dose (Rattus norvegicus [16]): 2%; Ratio [17]: 0.9; Injected dose (Rattus norvegicus [18]): 2.7%; Ratio [19]: 1; Injected dose (Rattus norvegicus [20]): 1.8%; Injected dose (Rattus norvegicus [21]): 1.8%; Injected dose (Rattus norvegicus [22]): 8.3%; Injected dose (Rattus norvegicus [23]): 4.9%; Ratio [24]: 1.2; Ratio [25]: 1.1; Ratio [26]: 3.7; 1/krel [27]: 0.71; Injected dose (Rattus norvegicus [28]): 15.7%; Injected dose (Rattus norvegicus [29]): 4.9%; Ratio [30]: 1; Injected dose (Rattus norvegicus [31]): 1.5%; Injected dose (Rattus norvegicus [32]): 1.3%; Ratio [33]: 1.4; Injected dose (Rattus norvegicus [34]): 5.4%; Injected dose (Rattus norvegicus [35]): 4.8%; Ratio [36]: 6.3; Ratio [37]: 3.6; Ratio [38]: 1; Ratio [39]: 278.4; Injected dose (Rattus norvegicus [40]): 2.5%
